In brackets after ≈: the same amount, converted by molar mass.
How the values were obtained:
[1] = Cytotoxicity against human 9KB cells treated as ethanol solution; type: functional; conditions: read-out: ED50 (the source's name)
How it was run: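 Compound applied as an ethanol solution; activity read out as ED50 under the general screening protocol.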

L1210 [2] = assay: Antileukemic activity against mouse L1210 cells allografted in female BDF1 mouse assessed as change in body weight at 50 mg/kg, ip administered daily for 9 days as Klucel suspension starting 24 hrs after tumor inoculation; type: functional; conditions: route intraperitoneal
How it was run: (§1)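 Ascitic fluid carrying L1210 cells was inoculated ip. Compound was given ip as a Klucel (hydroxypropylcellulose) suspension in nine daily doses, starting 24 h after inoculation. Body-weight difference (treated minus control) was recorded on day 5. Survival was scored as %T/C of mean survival time.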

L1210 [3] = assay: Antileukemic activity against mouse L1210 cells allografted in female BDF1 mouse assessed as change in body weight at 100 mg/kg, ip administered daily for 9 days as Klucel suspension starting 24 hrs after tumor inoculation; type: functional; conditions: route intraperitoneal; how it was run: as §1
L1210 [4] = assay: Antileukemic activity against mouse L1210 cells allografted in female BDF1 mouse assessed as change in body weight at 200 mg/kg, ip administered daily for 9 days as Klucel suspension starting 24 hrs after tumor inoculation; type: functional; conditions: route intraperitoneal; how it was run: as §1
L1210 [5] = assay: Antileukemic activity against mouse L1210 cells allografted in female BDF1 mouse assessed as host mean survival time at 100 mg/kg, ip administered daily for 9 days as Klucel suspension starting 24 hrs after tumor inoculation relative to control; type: functional; conditions: route intraperitoneal
How it was run: (§2)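 L1210 leukemia given as an ascitic fluid cell inoculum, ip, to mice of the strain and sex in each line. Test material was given ip for nine daily doses starting 24 h after inoculation, in a Klucel (hydroxypropylcellulose) suspension. Read-out is mean survival time as %T/C versus controls, with >125 taken as significant.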

L1210 [6] = assay: Antileukemic activity against mouse L1210 cells allografted in female BDF1 mouse assessed as host mean survival time at 50 mg/kg, ip administered daily for 9 days as Klucel suspension starting 24 hrs after tumor inoculation relative to control; type: functional; conditions: route intraperitoneal; how it was run: as §2
Mus musculus [7] = assay: Toxicity in female BDF1 mouse allografted with mouse L1210 cells assessed as animal survival at 200 mg/kg, ip administered daily for 9 days as Klucel suspension starting 24 hrs after tumor inoculation measured on fifth day; type: organism-based; set-up: dose 200 mg/kg, route intraperitoneal; conditions: in vivo
How it was run: (§3)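 L1210 leukemia passaged as ascitic fluid and inoculated ip. Test agent given ip as a Klucel (hydroxypropylcellulose) suspension, nine daily doses starting 24 h after tumor inoculation. Acute toxicity read as toxicity-day survivors per group (out of 6), recorded on day 5. Animal weight difference T − C was also recorded. Follows NCI screening protocols.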

Mus musculus [8] = assay: Toxicity in female BDF1 mouse allografted with mouse L1210 cells assessed as animal survival at 100 mg/kg, ip administered daily for 9 days as Klucel suspension starting 24 hrs after tumor inoculation measured on fifth day; type: organism-based; set-up: dose 100 mg/kg, route intraperitoneal; conditions: in vivo
How it was run: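 Female BDF1 mice bearing ip ascitic L1210 inoculum got nine daily ip doses in a Klucel suspension, starting 24 h after tumor inoculation. Toxicity was scored as toxicity-day survivors out of the group, recorded on the fifth day. Animal weight difference (T − C) was also tabulated.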

Mus musculus [9] = assay: Toxicity in female BDF1 mouse allografted with mouse L1210 cells assessed as animal survival at 50 mg/kg, ip administered daily for 9 days as Klucel suspension starting 24 hrs after tumor inoculation measured on fifth day; type: organism-based; set-up: dose 50 mg/kg, route intraperitoneal; conditions: in vivo; how it was run: as §3
Mus musculus [10] = assay: Toxicity in female CDF1 mouse allografted with mouse P388 cells assessed as animal survival at 50 mg/kg, ip administered daily for 9 days as Klucel suspension starting 24 hrs after tumor inoculation; type: organism-based; set-up: dose 50 mg/kg, route intraperitoneal; conditions: in vivo
How it was run: (§4)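 P-388 leukemia ascitic fluid inoculated ip. Compound given ip as a suspension in Klucel (hydroxypropylcellulose), once daily for nine doses beginning 24 h post-inoculation. Acute toxicity assessed as toxicity-day survivors per group. Survival was followed up to 30 days, with 30-day survival counted as "cure". Follows NCI screening protocols.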

P388 [11] = assay: Antitumor activity against mouse P388 cells allografted in female CDF1 mouse assessed as change in body weight at 50 mg/kg, ip administered daily for 9 days as Klucel suspension starting 24 hrs after tumor inoculation; type: functional; conditions: route intraperitoneal
How it was run: (§5)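 Ascitic fluid carrying P388 cells was inoculated ip. Compound was given ip in nine daily doses, starting 24 h after inoculation, in Klucel (hydroxypropylcellulose) suspension or in saline with Tween-80. Body-weight difference (treated minus control) was recorded on day 5. Survival was scored as %T/C of median survival time, and 30-day survival counted as cure.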

P388 [12] = assay: Antitumor activity against mouse P388 cells allografted in female CDF1 mouse assessed as change in body weight at 100 mg/kg, ip administered daily for 9 days as Klucel suspension starting 24 hrs after tumor inoculation; type: functional; conditions: route intraperitoneal; how it was run: as §5
P388 [13] = assay: Antitumor activity against mouse P388 cells allografted in female CDF1 mouse assessed as change in body weight at 200 mg/kg, ip administered daily for 9 days as Klucel suspension starting 24 hrs after tumor inoculation; type: functional; conditions: route intraperitoneal; how it was run: as §5
P388 [14] = assay: Antitumor activity against mouse P388 cells allografted in female CDF1 mouse assessed as disease cures by measuring 30-days host survival at 200 mg/kg, ip administered daily for 9 days as Klucel suspension starting 24 hrs after tumor inoculation relative to control; type: functional; conditions: route intraperitoneal
How it was run: (§6)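 P388 leukemia given as an ascitic fluid cell inoculum, ip, to mice of the strain and sex in each line. Nine daily ip doses were given in a Klucel (hydroxypropylcellulose) suspension, starting 24 h after inoculation. Read-out is median survival time as %T/C, with >125 taken as significant; a "cure" means 30-day survival.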

P388 [15] = assay: Antitumor activity against mouse P388 cells allografted in female CDF1 mouse assessed as disease cures by measuring 30-days host survival at 100 mg/kg, ip administered daily for 9 days as Klucel suspension starting 24 hrs after tumor inoculation relative to control; type: functional; conditions: route intraperitoneal; how it was run: as §6
P388 [16] = assay: Antitumor activity against mouse P388 cells allografted in female CDF1 mouse assessed as disease cures by measuring 30-days host survival at 50 mg/kg, ip administered daily for 9 days as Klucel suspension starting 24 hrs after tumor inoculation relative to control; type: functional; conditions: route intraperitoneal; how it was run: as §6
L1210 [17] = assay: Antileukemic activity against mouse L1210 cells allografted in female BDF1 mouse assessed as host mean survival time at 200 mg/kg, ip administered daily for 9 days as Klucel suspension starting 24 hrs after tumor inoculation relative to control; type: functional; conditions: route intraperitoneal; how it was run: as §2
Mus musculus [18] = assay: Toxicity in female CDF1 mouse allografted with mouse P388 cells assessed as animal survival at 100 mg/kg, ip administered daily for 9 days as Klucel suspension starting 24 hrs after tumor inoculation; type: organism-based; set-up: dose 100 mg/kg, route intraperitoneal; conditions: in vivo; how it was run: as §4
Mus musculus [19] = assay: Toxicity in female BDF1 mouse allografted with mouse P388 cells assessed as animal survival at 25 mg/kg, ip administered daily for 9 days as Klucel suspension starting 24 hrs after tumor inoculation; type: organism-based; set-up: dose 25 mg/kg, route intraperitoneal; conditions: in vivo; how it was run: as §4
Mus musculus [20] = assay: Toxicity in female BDF1 mouse allografted with mouse P388 cells assessed as animal survival at 12.5 mg/kg, ip administered daily for 9 days as Klucel suspension starting 24 hrs after tumor inoculation; type: organism-based; set-up: dose 12.5 mg/kg, route intraperitoneal; conditions: in vivo; how it was run: as §4
P388 [21] = assay: Antitumor activity against mouse P388 cells allografted in female BDF1 mouse assessed as disease cures by measuring 30-days host survival at 25 mg/kg, ip administered daily for 9 days as Klucel suspension starting 24 hrs after tumor inoculation relative to control; type: functional; conditions: route intraperitoneal; how it was run: as §6
P388 [22] = assay: Antitumor activity against mouse P388 cells allografted in female BDF1 mouse assessed as disease cures by measuring 30-days host survival at 12.5 mg/kg, ip administered daily for 9 days as Klucel suspension starting 24 hrs after tumor inoculation relative to control; type: functional; conditions: route intraperitoneal; how it was run: as §6
Mus musculus [23] = assay: Toxicity in female CDF1 mouse allografted with mouse P388 cells assessed as animal survival at 200 mg/kg, ip administered daily for 9 days as Klucel suspension starting 24 hrs after tumor inoculation; type: organism-based; set-up: dose 200 mg/kg, route intraperitoneal; conditions: in vivo; how it was run: as §4
P388 [24] = assay: Antitumor activity against mouse P388 cells allografted in female BDF1 mouse assessed as change in body weight at 25 mg/kg, ip administered daily for 9 days as Klucel suspension starting 24 hrs after tumor inoculation; type: functional; conditions: route intraperitoneal; how it was run: as §5
P388 [25] = assay: Antitumor activity against mouse P388 cells allografted in female BDF1 mouse assessed as change in body weight at 12.5 mg/kg, ip administered daily for 9 days as Klucel suspension starting 24 hrs after tumor inoculation; type: functional; conditions: route intraperitoneal; how it was run: as §5

Structure (SMILES) | EC50 [1] | Activity (L1210 [2]) | Activity (L1210 [3]) | Activity (L1210 [4]) | T/C (L1210 [5]) | T/C (L1210 [6]) | Activity (Mus musculus [7]) | Activity (Mus musculus [8]) | Activity (Mus musculus [9]) | Activity (Mus musculus [10]) | Activity (P388 [11]) | Activity (P388 [12]) | Activity (P388 [13]) | T/C (P388 [14]) | T/C (P388 [15]) | T/C (P388 [16]) | T/C (L1210 [17]) | Activity (Mus musculus [18]) | Activity (Mus musculus [23]) | further results
OCc1c(CO)c(C(F)(F)F)n2c1CCC2 | 25 µg/mL (≈ 106 µM) | -0.3 g | -1.1 g | -2.8 g | 104% | 107% | Toxic | Non-toxic | Non-toxic | Non-toxic | 2.1 g | 0.6 g | 1.1 g | 108% | 104% | 104% |  |  |  | 
CNC(=O)OCc1c(COC(=O)NC)c(C(F)(F)F)n2c1CCC2 | 2.5 µg/mL (≈ 7.16 µM) | -0.1 g | -0.8 g | -0.2 g | 100% | 104% | Non-toxic | Non-toxic | Non-toxic | Non-toxic | 1.4 g | -0.4 g | -1.5 g | 82% | 116% | 117% | 98% | Non-toxic |  | 
CC(=O)OCc1c(COC(C)=O)c(-c2ccc(Cl)c(Cl)c2)n2c1CCC2 | > 100 µg/mL | -1.1 g | -2.2 g | -3.3 g | 104% | 100% | Non-toxic | Non-toxic | Non-toxic | Non-toxic | -0.7 g | -1 g | -3 g | 127% | 122% | 141% | 100% | Non-toxic | Non-toxic | Activity (Mus musculus [19]): Non-toxic; Activity (Mus musculus [20]): Non-toxic; T/C (P388 [21]): 125%; T/C (P388 [22]): 114%; Activity (P388 [24]): 1.2 g; Activity (P388 [25]): 1.2 g
CNC(=O)OCc1c(COC(=O)NC)c(-c2ccccc2)n2c1CCC2 | 22 µg/mL (≈ 61.6 µM) | -2.6 g | -1.5 g | -3.1 g | 104% | 104% | Non-toxic | Non-toxic | Non-toxic | Non-toxic | -2.1 g | -1.8 g | -3.5 g | 59% | 124% | 124% | 110% | Non-toxic | Non-toxic | 
CC(=O)OCc1c(COC(C)=O)c(C(F)(F)F)n2c1CCC2 | 2.4 µg/mL (≈ 7.52 µM) | -1 g | -0.6 g | -0.8 g | 100% | 107% | Non-toxic | Non-toxic | Non-toxic | Non-toxic | 2.1 g | 1.8 g | 1.1 g | 104% | 93% | 90% | 98% | Non-toxic | Non-toxic | 
